The subject of experiment [1] is MDA-MB-231. The experiment can be described thus: Suppression of MUC1 mRNA expression in human MDA-MB-231 cells by qRT-PCR. The format is functional, cell-based. A general note: Real-time PCR tracks product formation cycle by cycle.
The test system of experiment [2] is MDA-MB-231. The experiment can be described thus: Increase in sialic acid production in human MDA-MB-231 cells by periodate-resorcinal assay. It counts as functional, cell-based.
Experiment [3] relates to MDA-MB-231. Briefly: Growth inhibition of human MDA-MB-231 cells. The format is functional, cell-based.
In experiment [4] the test system is MDA-MB-231. Briefly: Increase in TGF-beta1 mRNA expression in human MDA-MB-231 cells after 3 days by qRT-PCR. It counts as functional, cell-based.
The subject of experiment [5] is MDA-MB-231. Briefly: Increase in NQO1 mRNA expression in human MDA-MB-231 cells after 3 days by qRT-PCR. It counts as functional, cell-based.
For experiment [6], the system named is MDA-MB-231. Briefly: Increase in VEGFA mRNA expression in human MDA-MB-231 cells after 3 days by qRT-PCR. It counts as functional, cell-based.
The test system of experiment [7] is MDA-MB-231. The experiment can be described thus: Increase in ID1 mRNA expression in human MDA-MB-231 cells after 3 days by qRT-PCR. It counts as functional, cell-based.
The subject of experiment [8] is MDA-MB-231. The experiment can be described thus: Increase in VEGFA mRNA expression in human MDA-MB-231 cells at 75 uM after 3 days by qRT-PCR. The format is functional, cell-based.
Experiment [9] concerns HCT-116. The experiment can be described thus: Decrease in TP53 protein expression in human HCT116 cells assessed as protein levels at 20 uM after 3 days by Western blotting. The format is functional. Set-up: scale not given: the % may be the effect or the level left. The essentials:
(§1)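 Treated cells (3 days unless stated; HCT-116 also 24 h) washed in ice-cold PBS, lysed in RIPA with protease inhibitors; equal protein (5–20 μg, BCA) run on 4–15% Tris-HCl gel, transferred to nitrocellulose, blocked in 5% milk/TBST, primary antibody 2 h RT or overnight 4 °C, HRP secondary 1 h; chemiluminescence, densitometry. β-actin antibody also used. Two independent experiments.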
(In western blotting, separated proteins are transferred to a membrane and probed.)

For experiment [10], the system named is MDA-MB-231. The experiment can be described thus: Increase in ID1 mRNA expression in human MDA-MB-231 cells at 75 uM after 3 days by qRT-PCR. It counts as functional, cell-based.
The test system of experiment [11] is HCT-116. The experiment can be described thus: Increase in EGR1 mRNA expression in human HCT116 cells after 24 hrs by qRT-PCR. It counts as functional, cell-based.
In experiment [12] the test system is MDA-MB-231. The experiment can be described thus: Growth inhibition of human MDA-MB-231 cells after 3 days. It counts as functional, cell-based. The essentials: (§2)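 Cells seeded in 6-well plates (MDA-MB-231 2.0–2.7×10^5, HCT-116 1.0×10^5 cells/well) with analog in ethanol (vehicle <0.5% v/v), grown 3 days at 37 °C, 5% CO2; cell numbers by Coulter particle counter, two 100 μl counts per sample.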

The subject of experiment [13] is HCT-116. The experiment can be described thus: Decrease in TP53 mRNA level in human HCT116 cells at >=15 uM after 3 days by qRT-PCR.
For experiment [14], the system named is MDA-MB-231. Briefly: Decrease in EGR1 protein expression in human MDA-MB-231 cells at >45 uM after 3 days by Western blotting relative to control. The format is functional. The gist of the method: as §1
Experiment [15] deals with MDA-MB-231. The experiment can be described thus: Increase in TGF-beta1 mRNA expression in human MDA-MB-231 cells at 75 uM after 3 days by qRT-PCR. The format is functional, cell-based.
Experiment [16] relates to HCT-116. The experiment can be described thus: Increase in EGR1 protein expression in human HCT116 cells after 3 days by Western blotting. It counts as functional, cell-based. The gist of the method: as §1
Experiment [17] has as its system MDA-MB-231. The experiment can be described thus: Increase in VEGFA mRNA expression in human MDA-MB-231 cells at 60 uM after 3 days by qRT-PCR. The format is functional, cell-based.
Experiment [18] deals with MDA-MB-231. Briefly: Increase in VEGFA mRNA expression in human MDA-MB-231 cells at 45 uM after 3 days by qRT-PCR. It counts as functional, cell-based.
In experiment [19] the test system is MDA-MB-231. The experiment can be described thus: Increase in TGF-beta1 mRNA expression in human MDA-MB-231 cells at 45 uM after 3 days by qRT-PCR. It counts as functional, cell-based.
The subject of experiment [20] is MDA-MB-231. Briefly: Increase in ID1 mRNA expression in human MDA-MB-231 cells at 45 uM after 3 days by qRT-PCR. The format is functional, cell-based.
For experiment [21], the system named is HCT-116. The experiment can be described thus: Decrease in TP53 protein expression in human HCT116 cells assessed as protein levels at 25 uM after 3 days by Western blotting. The format is functional. Details: scale not given: the % may be the effect or the level left. The essentials:
as §1

The subject of experiment [22] is MDA-MB-231. The experiment can be described thus: Suppression of TP53 mRNA expression in human MDA-MB-231 cells at 75 uM after 3 days by qRT-PCR. The format is functional, cell-based.
Experiment [23] has as its system MDA-MB-231. The experiment can be described thus: Increase in EGR1 mRNA expression in human MDA-MB-231 cells at 75 uM after 3 days by qRT-PCR relative to control. The format is functional.
For experiment [24], the system named is MDA-MB-231. The experiment can be described thus: Suppression of TP53 mRNA expression in human MDA-MB-231 cells at 60 uM after 3 days by qRT-PCR. It counts as functional, cell-based.
Experiment [25] relates to HCT-116. The experiment can be described thus: Suppression of TP53 protein expression in human HCT116 cells at 20 uM after 3 days by Western blotting. It counts as functional, cell-based. The gist of the method: as §1
Experiment [26] deals with HCT-116. The experiment can be described thus: Decrease in EGR1 protein expression in human HCT116 cells after 24 hrs by Western blotting. The format is functional, cell-based. The gist of the method:
as §1

For experiment [27], the system named is HCT-116. The experiment can be described thus: Growth inhibition of human HCT116 cells after 3 days. The format is functional, cell-based. The essentials: as §2
Experiment [28] relates to HCT-116. Briefly: Increase in HPSE protein level in human HCT116 cells at 25 uM after 3 days by Western blotting. The format is functional. The gist of the method: as §1
For experiment [29], the system named is HCT-116. The experiment can be described thus: Decrease in EGR1 mRNA expression in human HCT116 cells after 3 days by qRT-PCR. The format is functional, cell-based.
Experiment [30] has as its system MDA-MB-231. The experiment can be described thus: Increase in NQO1 mRNA expression in human MDA-MB-231 cells at 60 uM after 3 days by qRT-PCR. The format is functional, cell-based.
Experiment [31] relates to MDA-MB-231. Briefly: Increase in TGF-beta1 mRNA expression in human MDA-MB-231 cells at 60 uM after 3 days by qRT-PCR. The format is functional, cell-based.
The test system of experiment [32] is MDA-MB-231. The experiment can be described thus: Decrease in TP53 protein level in human MDA-MB-231 cells at 15 uM after 3 days by Western blotting. The format is functional, cell-based. The essentials:
as §1

Experiment [33] has as its system MDA-MB-231. Briefly: Increase in EGR1 mRNA expression in human MDA-MB-231 cells at 60 uM after 3 days by qRT-PCR relative to control. It counts as functional.
Experiment [34] deals with MDA-MB-231. The experiment can be described thus: Increase in NQO1 mRNA expression in human MDA-MB-231 cells at 45 uM after 3 days by qRT-PCR. It counts as functional, cell-based.
The test system of experiment [35] is MDA-MB-231. Briefly: Increase in ID1 mRNA expression in human MDA-MB-231 cells at 60 uM after 3 days by qRT-PCR. It counts as functional, cell-based.
Experiment [36] has as its system HCT-116. The experiment can be described thus: Suppression of TP53 protein expression in human HCT116 cells at 25 uM after 3 days by Western blotting. It counts as functional, cell-based. The gist of the method: as §1
The subject of experiment [37] is MDA-MB-231. Briefly: Increase in EGR1 mRNA expression in human MDA-MB-231 cells at 45 uM after 3 days by qRT-PCR relative to control. It counts as functional.
The test system of experiment [38] is MDA-MB-231. The experiment can be described thus: Increase in NQO1 mRNA expression in human MDA-MB-231 cells at 75 uM after 3 days by qRT-PCR. It counts as functional, cell-based.
The test system of experiment [39] is HCT-116. The experiment can be described thus: Increase in HPSE protein level in human HCT116 cells at 20 uM after 3 days by Western blotting. It counts as functional. The gist of the method:
as §1

Activity calls are given as the source filed them. The rule behind the calls is not given here. A value given as a limit tells only on which side of the number the result lay.

In the case of `CC(=O)N[C@@H]1C(OC(C)=O)O[C@H](COC(C)=O)[C@@H](OC(C)=O)[C@@H]1OC(C)=O` (some centres undefined), the result with MDA-MB-231 [1] and in the experiment on MDA-MB-231 [2] was Active.

Consider `CCCC(=O)OC[C@H]1OC(OC(C)=O)[C@@H](NC(C)=O)[C@@H](OC(C)=O)[C@@H]1OC(C)=O` (some centres undefined), for which the outcome with MDA-MB-231 [1], in the experiment on MDA-MB-231 [2] and with MDA-MB-231 [3] was Active.

In the case of `CCCC(=O)OC[C@H]1OC(OC(=O)CCC)[C@@H](NC(C)=O)[C@@H](OC(=O)CCC)[C@@H]1OC(=O)CCC` (some centres undefined), the result with MDA-MB-231 [2] was Active.

Take `CCCC(=O)OC1O[C@H](CO)[C@@H](OC(=O)CCC)[C@H](OC(=O)CCC)[C@@H]1NC(C)=O` (some centres undefined): the outcome with MDA-MB-231 [4], in the experiment with MDA-MB-231 [5], in the experiment on MDA-MB-231 [6] and with MDA-MB-231 [7] was inactive.

On to `CCCC(=O)OC[C@H]1OC(O)[C@@H](NC(C)=O)[C@@H](OC(=O)CCC)[C@@H]1OC(=O)CCC` (some centres undefined), for which the outcome in the experiment with MDA-MB-231 [8], in the experiment on MDA-MB-231 [10], in the experiment on MDA-MB-231 [15] and with MDA-MB-231 [38] was inactive. Also, the Activity entry in the experiment on HCT-116 [9] and in the experiment with HCT-116 [21] was “<=5%” each time. Also, the outcome in the experiment with HCT-116 [11], with MDA-MB-231 [12], in the experiment on HCT-116 [13], in the experiment on HCT-116 [16], in the experiment with MDA-MB-231 [17] and with MDA-MB-231 [18] was Active. Also, the result in the experiment with MDA-MB-231 [19], with MDA-MB-231 [20], in the experiment with MDA-MB-231 [22], with MDA-MB-231 [24], in the experiment with HCT-116 [25] and in the experiment on HCT-116 [26] was Active. Moreover, the result in the experiment on HCT-116 [27], with HCT-116 [29], in the experiment with MDA-MB-231 [30], in the experiment with MDA-MB-231 [31], with MDA-MB-231 [32] and in the experiment on MDA-MB-231 [34] was Active. In addition, the result in the experiment with MDA-MB-231 [35] and in the experiment on HCT-116 [36] was Active. For the same molecule, the “fold change (FC)” value is given as 2 in the experiment with MDA-MB-231 [14]; 25 with MDA-MB-231 [23]; “>=50” with HCT-116 [28]; 25 in the experiment on MDA-MB-231 [33]; 2 in the experiment with MDA-MB-231 [37]; “>=50” in the experiment on HCT-116 [39].

Consider `CCCC(=O)OC1O[C@H](COC(C)=O)[C@@H](OC(C)=O)[C@H](OC(C)=O)[C@@H]1NC(C)=O` (some centres undefined), for which the outcome in the experiment on MDA-MB-231 [2] and with MDA-MB-231 [3] was Active.
